Inhibition and IC50 data for 27 compounds are collected here from ChEMBL document CHEMBL3232795, “Using 'biased-privileged' scaffolds to identify lysine methyltransferase inhibitors” (Bioorg Med Chem, 2014).

Calls of active or inactive are those of the source. The calls are words filed in the database; no cut-off is given here.

One assay deals with T1, Histone-lysine N-methyltransferase SETD7 (Homo sapiens) (UniProt Q8WTS6).
T1 sequence (whole entry): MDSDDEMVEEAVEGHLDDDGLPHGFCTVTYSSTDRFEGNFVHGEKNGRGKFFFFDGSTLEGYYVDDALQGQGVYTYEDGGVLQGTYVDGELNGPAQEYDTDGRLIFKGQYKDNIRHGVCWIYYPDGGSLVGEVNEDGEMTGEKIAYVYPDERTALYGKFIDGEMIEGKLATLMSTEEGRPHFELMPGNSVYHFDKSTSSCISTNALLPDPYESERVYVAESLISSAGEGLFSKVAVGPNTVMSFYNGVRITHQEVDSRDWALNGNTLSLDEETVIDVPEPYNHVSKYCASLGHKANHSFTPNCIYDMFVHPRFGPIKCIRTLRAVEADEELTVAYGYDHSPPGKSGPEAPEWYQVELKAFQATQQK
Put plainly: Inhibition of methyl-transferase activity in GST-tagged recombinant SET7/9 (unknown origin) expressed in Escherichia coli BL21 using H3(1-20)-cys-biotin as substrate at 40 uM preincubated for 5 mins followed by substrate addition by ELISA relative to control. The method, boiled down:
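GST-fused SET7 (residues 52–366), expressed in bacteria. Enzyme at 2.8 nM with SAM (300 nM) in Tris pH 8.0 buffer (4% DMSO, BSA, EDTA, DTT, Triton X-100) on streptavidin plates, preincubated with compound 5 min at room temperature. Biotinylated H3(1–20)-cys substrate (900 nM) added, 5 min at 30 °C. Stopped with acetate pH 5.0. H3K4me1 detected with antibody, HRP secondary and chemiluminescence; signal given relative to DMSO control.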
For the compound `O=C(O)c1cccc(NCc2cccc(-n3ccc4c(-c5ccc(C(F)(F)F)cc5)cccc43)c2)c1`, the inhibition result was “Active”. Consider `CC(=O)Nc1ccc(-c2cccc3c2ccn3-c2cccc(CNc3cccc(C(=O)O)c3)c2)cc1`, for which the inhibition result is “Active”. Same read-out and setting: with `O=C(O)c1ccc(-c2cccc3c2ccn3-c2cccc(CNc3cccc(C(=O)O)c3)c2)cc1` the entry was “inactive”. Still for that read-out and setting: next, `N[C@@H](CCSCc1cccc(-n2ccc3cc(Br)ccc32)c1)C(=O)O`: 12%. For the compound `O=C(O)c1cccc(SCc2cccc(-n3ccc4cc(Br)ccc43)c2)c1`, the inhibition result was “Active”.

For the compound `O=C(O)c1cccc(SCc2cccc(-n3ccc4c(Br)cccc43)c2)c1`, the inhibition result was “Active”. Same read-out and setting: with `Cc1ccc(-c2cccc3c2ccn3-c2cccc(CNc3cccc(C(=O)O)c3)c2)cc1` the entry was “Active”. Consider `O=C(O)CCCSCc1cccc(-n2ccc3cc(Br)ccc32)c1`, for which the inhibition result was “Active”.

Consider `O=C(O)c1cccc(NCc2cccc(-n3ccc4c(-c5ccc6ccccc6c5)cccc43)c2)c1`, for which the inhibition entry was “Active”.

Regarding `O=C(O)c1cccc(NCc2cccc(-n3ccc4c(-c5ccccc5)cccc43)c2)c1`, the inhibition is 50%. `O=C(O)c1cccc(SCc2cccc(-n3ccc4c(-c5ccccc5)cccc43)c2)c1`: the inhibition is 50%.

Another assay deals with T2, Histone-lysine N-methyltransferase EHMT2 (Homo sapiens, UniProt Q96KQ7).
T2 sequence (Q96KQ7 whole entry): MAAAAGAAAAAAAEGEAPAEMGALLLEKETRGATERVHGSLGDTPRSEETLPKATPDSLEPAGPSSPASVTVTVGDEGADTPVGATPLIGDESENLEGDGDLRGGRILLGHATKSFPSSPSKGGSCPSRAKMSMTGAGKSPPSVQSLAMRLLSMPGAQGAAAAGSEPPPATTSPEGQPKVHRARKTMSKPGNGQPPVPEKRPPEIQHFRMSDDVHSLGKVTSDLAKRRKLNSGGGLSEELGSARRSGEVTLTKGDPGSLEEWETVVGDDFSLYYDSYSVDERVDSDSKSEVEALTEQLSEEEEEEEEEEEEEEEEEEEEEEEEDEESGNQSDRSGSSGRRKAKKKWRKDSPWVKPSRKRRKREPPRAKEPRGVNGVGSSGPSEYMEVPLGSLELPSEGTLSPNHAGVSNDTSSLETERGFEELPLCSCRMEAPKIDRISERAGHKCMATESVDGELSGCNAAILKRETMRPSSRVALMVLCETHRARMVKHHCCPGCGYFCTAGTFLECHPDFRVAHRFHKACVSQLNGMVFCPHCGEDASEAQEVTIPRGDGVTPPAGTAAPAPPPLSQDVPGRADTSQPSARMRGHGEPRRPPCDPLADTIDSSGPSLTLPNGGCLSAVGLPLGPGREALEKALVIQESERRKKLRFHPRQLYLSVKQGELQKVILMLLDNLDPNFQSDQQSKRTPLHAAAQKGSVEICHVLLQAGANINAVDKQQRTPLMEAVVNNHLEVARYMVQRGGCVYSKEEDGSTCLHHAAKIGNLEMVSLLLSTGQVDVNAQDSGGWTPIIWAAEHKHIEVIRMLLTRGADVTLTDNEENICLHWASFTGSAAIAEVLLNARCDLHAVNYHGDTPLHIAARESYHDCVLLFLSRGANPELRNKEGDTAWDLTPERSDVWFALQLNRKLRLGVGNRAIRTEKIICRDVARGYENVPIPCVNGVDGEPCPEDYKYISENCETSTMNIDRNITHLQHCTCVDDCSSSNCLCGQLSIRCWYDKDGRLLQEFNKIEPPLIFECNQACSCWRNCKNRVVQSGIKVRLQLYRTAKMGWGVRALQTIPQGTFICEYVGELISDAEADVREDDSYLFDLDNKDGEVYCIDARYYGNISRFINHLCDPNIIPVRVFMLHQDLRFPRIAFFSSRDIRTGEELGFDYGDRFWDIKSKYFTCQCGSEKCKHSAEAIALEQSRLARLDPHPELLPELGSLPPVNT
In words: Inhibition of C-terminal GST-tagged human G9a-mediated-methylation of histone3 expressed in Escherichia coli BL21(DE3) by scintillation proximity assay.
`O=C(O)c1cccc(NCc2cccc(-n3ccc4c(-c5ccc(C(F)(F)F)cc5)cccc43)c2)c1` showed an IC50 of 26.4 µM.

The target of a further assay is T1, Histone-lysine N-methyltransferase SETD7 (Homo sapiens). Put plainly: Inhibition of SET7 (unknown origin)-mediated methylation of histone H3(1-20)cys-biotin at 15 to 50 uM after 5 mins by scintillation proximity assay in presence of [3H]-S-adenosyl-methionine. The procedure, abridged:
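SET7 (25 nM) with biotinylated H3(1–20)-cys peptide (900 nM) and compound (2% DMSO final) in Tris pH 8.5 buffer with BSA, EDTA and DTT, 5 min at 30 °C. Started with SAM (2 µM) carrying trace 3H-SAM (0.2 µM), 8 min at 30 °C. Quenched onto streptavidin SPA beads in acetate pH 5.0 with excess cold SAM, then counted. Background-subtracted CPM expressed as percent of DMSO control. Tested twice.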
Consider `O=C(O)c1ccc(S(=O)(=O)Nc2cccc(-n3ccc4c(-c5ccc(C(F)(F)F)cc5)cccc43)c2)cc1`, for which the inhibition result is “Active”. Same read-out and setting: next, `O=C(O)c1cccc(CNc2cccc(-n3ccc4c(-c5ccc(C(F)(F)F)cc5)ncnc43)c2)c1`: “Active”; `O=[N+]([O-])c1cccc(S(=O)(=O)Nc2cccc(-n3ccc4c(-c5ccc(C(F)(F)F)cc5)cccc43)c2)c1`: “Active”. For `O=C(O)c1cccc(NCc2cccc(-n3cnc4c(-c5ccc(C(F)(F)F)cc5)cccc43)c2)c1`, the inhibition result was “Active”. Turning to `O=[N+]([O-])c1ccccc1S(=O)(=O)Nc1cccc(-n2ccc3c(-c4ccc(C(F)(F)F)cc4)cccc32)c1`, the inhibition result is “Active”. The same measure, in the same setting: next, `Cc1cc(O)c(C(=O)O)cc1S(=O)(=O)Nc1cccc(-n2ccc3c(-c4ccc(C(F)(F)F)cc4)cccc32)c1`: “Active”.

With `O=C(O)c1cccc(NCc2cccc(-n3ccc4c(-c5ccc(C(F)(F)F)cc5)ncnc43)c2)c1`, the inhibition entry was “Active”. Same read-out and setting: with `O=C(O)c1cccc(NCc2cccc(-n3ccc4c(-c5ccc(C(F)(F)F)cc5)cccc43)c2)c1` the entry was “Active”; with `O=C(O)c1cccc(NCc2cccc(-n3ccc4cc(-c5ccc(C(F)(F)F)cc5)cnc43)c2)c1`, “Active”.

On to `O=C(O)c1cccc(NCc2cccc(-n3ncc4cc(-c5ccc(C(F)(F)F)cc5)ccc43)c2)c1`, for which the inhibition entry was “Active”.

As to `O=[N+]([O-])c1ccc(S(=O)(=O)Nc2cccc(-n3ccc4c(-c5ccc(C(F)(F)F)cc5)cccc43)c2)cc1`, the inhibition entry is “Active”. Take `CC(=O)Nc1nc(C)c(S(=O)(=O)Nc2cccc(-n3ccc4c(-c5ccc(C(F)(F)F)cc5)cccc43)c2)s1`: the inhibition result is “Active”.

With `O=C(O)c1cccc(S(=O)(=O)Nc2cccc(-n3ccc4c(-c5ccc(C(F)(F)F)cc5)cccc43)c2)c1`, the inhibition entry is “Active”. Still for that read-out and setting: next, `O=C(O)c1cccc(NCc2cccc(-n3ccc4cc(-c5ccc(C(F)(F)F)cc5)ccc43)c2)c1`: “Active”; `O=C(O)c1ccccc1S(=O)(=O)Nc1cccc(-n2ccc3c(-c4ccc(C(F)(F)F)cc4)cccc32)c1`: “Active”; `CS(=O)(=O)c1ccc(S(=O)(=O)Nc2cccc(-n3ccc4c(-c5ccc(C(F)(F)F)cc5)cccc43)c2)cc1`: “Active”. Still for that read-out and setting: next, `O=C(O)c1cccc(NCc2ccc(-n3ccc4c(-c5ccc(C(F)(F)F)cc5)ncnc43)s2)c1`: “Active”.
